Measured values as given in ChEMBL document CHEMBL4513216, “Probing the Open Global Health Chemical Diversity Library for Multistage-Active Starting Points for Next-Generation Antimalarials” (ACS Infect Dis, 2020).

Assay: Toxicity liver stage against HepG2, at 10uM
Type: cell-based
Parameters: test concentration 10 uM, cell line HepG2-A16-CD81EGFP
Conditions: human, HepG2-A16-CD81EGFP cells; read-out: INHIBITION
Outline: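 Uninfected HepG2-A16-CD81EGFP cells, 3 × 10^3 per well, 1536-well, plated on prespotted compound at 10 μM final, parasite-free screening media added to match infected plates; puromycin 10 μM positive, DMSO 0.5% negative; run in parallel with 48 h PbLuc assay at 37 °C, 5% CO2; viability by CellTiter-Glo luminescence, normalized to controls.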

| SMILES | cytotoxicity at 10 µM [%] |
| --- | --- |
| COc1ccc(OCc2cc(C(=O)N3C[C@@H](C)O[C@@H](C)C3)n[nH]2)c(Cl)c1 | -4.28 |
| CCCc1cncnc1N1CCC2(CCC(=O)N(CCCO)C2)CC1 | 2.8 |
| CN1CCN(Cc2cn3c(n2)CN(Cc2ccc(F)cc2)CC3)CC1 | -113 |
| CCC(CC)NCC(C)Oc1cccnc1 (configuration not stated) | 8.26 |
| COc1ccc(CN2CCO[C@H]3CN(C(=O)C4CC4)CC[C@H]3C2=O)cc1 | -147 |
| CN(Cc1cc(-c2cccnc2)no1)C(=O)[C@@H]1CSCN1C | 0.66 |
| CCN(CC)S(=O)(=O)N1CCCC(c2cccc(C(=O)O)c2)C1 (configuration not stated) | -10 |
| COc1cc2c(nn1)CCN(Cc1nnc(Cc3ccccc3)o1)C2 | 4.25 |
| O=C(c1ccc(Cn2ccccc2=O)o1)N1CCSCC1 | -14.8 |
| c1ccc(COC2C[C@@H]3CN(Cc4cncnc4)C[C@@H]3C2)cc1 (some centres not stated) | -40 |
| CCN1CCC2(CC1)CC(CC(=O)N(C)C)c1ccc(F)cc12 (configuration not stated) | -98.6 |
| COc1cccc(CC2CN(C3CC(C)(C)NC(C)(C)C3)CCO2)c1 (configuration not stated) | -91.7 |
| CN(CCCc1nccn1C)c1nccc(N2CCC(O)C2)n1 (configuration not stated) | 10.2 |
| COc1ccc(S(=O)(=O)Nc2cccnc2-n2cncn2)c(C)c1 | 3.64 |
| Cc1cc(CN(C)C(=O)C2CC(c3cccc(F)c3)=NO2)no1 (configuration not stated) | 5.91 |
| COC(C(=O)NC1CCN(S(C)(=O)=O)CC1)c1ccccc1 (configuration not stated) | -4.68 |
| C/C=C(\C)CN1C[C@@H](NC(=O)c2ccc(F)c(F)c2)C[C@H]1C(=O)NCC | 14 |
| Cc1ccc(C)c(CN2CCCn3nc(CNS(C)(=O)=O)cc3C2)c1 | -4.64 |
| CC(C)n1nc(CNc2ncccn2)c2c1CN(C1CCOCC1)CC2 | -129 |
| O=S(=O)(Nc1cnc(N2CCCC2)nc1)c1ccc(C(F)(F)F)cc1 | 3.15 |
| Cc1noc(C(C)C)c1C(=O)NS(=O)(=O)c1ccc(Cl)cc1 | -8.59 |
| Cc1ccc(-c2cccc(N3CCC(NC4CCOCC4)CC3)c2)cc1 | -12.3 |
| COc1ccnc(N2CCN(C(=O)NCc3ccc(C)s3)CC2)n1 | -2.45 |

| SMILES | cytotoxicity at 10 µM [%] |
| --- | --- |
| COc1ccc2c(c1)nc1n2[C@@H](CNC(=O)c2cccnc2)COC1 | -3.74 |
| COCC(C)NC(=O)c1nnn(-c2ccc(Br)cc2)n1 (configuration not stated) | -0.712 |
| CN(Cc1cccc(OC(F)(F)F)c1)C(=O)c1ccncc1F | 3.76 |
| CCNc1ccnc(-c2ccnc3c2ccn3C)n1 | 11.2 |
| Cc1cc(C(=O)N2CCc3nc(N4CCOCC4)nc(C)c3C2)c(C)o1 | -110 |
| Cn1nnc2c1CCN(Cc1ccco1)C2COCc1ccccc1 (configuration not stated) | -133 |
| CCCC(=O)NCc1cccc(C(=O)OC)c1 | 5.99 |
| Cc1ncsc1CN1C[C@H](OCc2ccncc2)[C@H]2OCCC[C@H]21 | -139 |
| CC(=O)Nc1ccc(SCCCC(=O)NCC2CCCO2)nn1 (configuration not stated) | -8.67 |
| Cc1nc(C(=O)NCc2ccc(N3CCNC(=O)C3)c(F)c2)cs1 | -0.0162 |
| Cc1c(C(=O)NCc2ccnc(OCC(F)(F)F)c2)cnn1C | -5.78 |
| COc1ccnc(N(C)Cc2ccccc2OC(F)(F)F)n1 | 6.15 |
| COc1ccc(OCCN2CCCN(Cc3noc(C)n3)CC2)cc1 | -6.12 |
| CCS(=O)(=O)N1CC[C@H]2O[C@@H](c3nnc(C)o3)CC[C@H]21 | -63.7 |
| CCN(CCCNC(=O)c1ccc(C)[nH]c1=O)S(C)(=O)=O | -8.01 |
| Cc1cc2n(n1)CC(CNCc1cc(C)on1)CN2 (configuration not stated) | -7.93 |
| CCN1CCC(CC(=O)NCCc2nc(N)cc(O)n2)CC1 | 0.821 |
| CCCc1nccn1-c1ccc(C(O)CN2CCOCC2)cc1 (configuration not stated) | 3.43 |
| CCOc1c(CNCCCn2ccnc2)cc(Cl)cc1OC | -3.88 |
| CCc1cc(NC(C)(C)C)nc(N2CCOCC2)n1 | 0.393 |
| O=C(NCC1(N2CCOCC2)CCSC1)Nc1ccccn1 (configuration not stated) | 8.64 |
| O=C(NCc1cccnc1-n1cncn1)c1cncc(Br)c1 | 10 |
| COC(=O)c1ccc(NC(=O)CCc2ccncc2)c(C)c1 | 7.83 |

| SMILES | cytotoxicity at 10 µM [%] |
| --- | --- |
| Cc1nc(N)cc(C2(C)CCCNC2)n1 (configuration not stated) | 1.36 |
| Cc1ccc(-n2cccn2)cc1S(=O)(=O)N1C[C@H]2CC[C@@H](C1)N(C)C2 | 1.62 |
| O=S(=O)(c1ccccc1)N1CCC2(CCCN2Cc2cccc(Cl)c2)C1 (configuration not stated) | -130 |
| O=C1NCCc2c1sc1ccc(C(=O)N3CC[C@H](CO)[C@H](O)C3)cc21 | -1.7 |
| CCCN(Cc1cnn(C)c1)CC1CCCN(S(C)(=O)=O)C1 (configuration not stated) | 15.1 |
| COCC(C)N(C)C(=O)c1nc(S(C)(=O)=O)n2ccccc12 (configuration not stated) | -11 |
| CC(C(=O)NCc1ccnc(N2CCCC2)c1)n1cncn1 (configuration not stated) | -3.43 |
| Cc1ccc(N2CCCN(C(=O)CCCn3ccnc3C)CC2)nn1 | -3.83 |
| Cn1cc(-c2c(C#N)c(N)nc3c2CCc2[nH]ccc2-3)cc1C#N | -1.68 |
| CC(C)Sc1ncccc1C(=O)NCc1ccc(CS(C)(=O)=O)cc1 | 3.78 |
| Cc1noc(C)c1CN(C)c1nccc(C(F)(F)F)n1 | -4.73 |
| CCc1ccc(C2c3nc[nH]c3CCN2Cc2nccn2CC)nc1 (configuration not stated) | -0.123 |
| CSCCC(=O)N1C[C@@H](C)[C@](O)(C(C)C)C1 | 0.68 |
| CC(C)c1nnc(N2C[C@@H](CN(C)CCO)[C@@H](CO)C2)s1 | -2.48 |
| COCCNC(=O)N1CCCCC1CNC(=O)Nc1ccccc1 (configuration not stated) | -0.244 |
| NC(=O)CC1CCN(C(=O)NCc2ccc(-c3ccn[nH]3)cc2)CC1 | -2.38 |
| Cc1cc(N2CCCC2)nc(N(C)CCO)c1C#N | 0.252 |
| Cc1nn(C)c2nc(N3CCCCC3c3cccnc3)sc12 (configuration not stated) | -6.9 |
| c1cncc(CN(Cc2ccsc2)Cc2ccc(C3CCCCO3)o2)c1 (configuration not stated) | 14.8 |
| O=S(=O)(C1CC1)N1CCOCC2(CN(c3ncccn3)CCO2)C1 (configuration not stated) | 6.37 |
| CCc1cc(N2C[C@H](C3CC3)[C@@H](N)C2)nc(N2CCOCC2)n1 | -1.47 |
| COC(=O)C(NC(=O)C1CCCC1)c1cc(F)ccc1F (configuration not stated) | 5.67 |
| COC(=O)CNC(=O)CSCc1nc(O)c2c(C)c(C)sc2n1 | 0.562 |

| SMILES | cytotoxicity at 10 µM [%] |
| --- | --- |
| Cc1cc(N2CCOC(C)(C(=O)N(C)C)C2)ncn1 (configuration not stated) | -0.277 |
| Cc1nc(NC(=O)COCC(F)(F)F)ccc1Br | 9.44 |
| O=C(Cc1ccc(S(=O)(=O)C(F)F)cc1)N1CCC1 | -17 |
| Cn1ccc(CN2CCC(CCc3ccc(O)cc3)CC2)cc1=O | 1.2 |
| Cc1ccc(N2CCC3(CCN(C(=O)N(C)C)CC3)CC2)nn1 | 5.73 |
| Cc1ccc(N2CC[C@H](OCC3CC3)[C@@H]2Cc2cccnc2)nn1 | 1.13 |
| O=C(NCC(=O)N1CCCC1Cc1cccc(F)c1)C1CCCC1 (configuration not stated) | -18 |
| Cc1cc(CN2CCC(c3ccnn3CCO)CC2)no1 | -11.2 |
| CC(=O)N[C@@H]1CN(Cc2cccs2)C[C@H]1c1ccc(C)o1 | 6.54 |
| CSc1ncc(Cl)c(C(=O)NC(Cc2ccccc2)C(=O)O)n1 (configuration not stated) | -17.3 |
| CN(C)CCNC(=O)CCC1CCN(C(=O)c2ccc(Cl)cc2O)CC1 | -11.7 |
| c1ccc(CN2CCC3(CC2)CN(c2ccccn2)CCO3)nc1 | -6.38 |
| N#Cc1cc(NC(=O)c2cscn2)ccc1N1CCC(O)CC1 | 6.59 |
| Cc1n[nH]c(C2CN(CCNC3CCCCC3)CCO2)n1 (configuration not stated) | -8.29 |
| CC1COCCN1Cc1nc(-c2ccsc2)no1 (configuration not stated) | -17.8 |
| N#Cc1cc2c(nc1O)CCCCC2 | -6.88 |
| c1cncc(-c2ccnn2CN2CCOCC2)c1 | 3.44 |
| Cc1nc(C(C)C)sc1C(=O)NCCSc1ccccn1 | 3.76 |
| Cc1cccc(CNCc2c(C)nn(C)c2N2CCOCC2)n1 | -10.9 |
| CC(C)COCC1CN(Cc2ccoc2)Cc2ncn(C)c21 (configuration not stated) | 4.53 |
| COc1ccc(OC)c(S(=O)(=O)NCC2(OC)CCSC2)c1 (configuration not stated) | -12.8 |
| Cc1nc(NC(=O)C(C)N(C)Cc2ccc3c(c2)OCO3)sc1C (configuration not stated) | 0.787 |
| CC1COCCN1C(=O)Cc1cc(Cl)c2c(c1)OCCO2 (configuration not stated) | -4.29 |

| SMILES | cytotoxicity at 10 µM [%] |
| --- | --- |
| COc1ccccc1OC1(C(=O)O)CCN(c2cc(C)nc(C)c2)CC1 | 2.65 |
| O=C(CN1CCOC(Cn2cccn2)C1)Nc1ccncc1 (configuration not stated) | 0.748 |
| Cc1nn(C)cc1CC(C#N)C(=O)Nc1cccc(O)c1 (configuration not stated) | 2.8 |
| CCN1CC[C@]2(CN(Cc3nccs3)C[C@H]2c2ccccc2)C1=O | 4.89 |
| Cn1nccc1-c1ncc(-c2cc(C(=O)O)n(CC3CC3)c2)cn1 | 1.55 |
| O=C(CN1C(=O)CCC1=O)N1CCOCC1 | 2.48 |
| CCc1nsc(NC2CC(=O)N(C3CC3)C2)n1 (configuration not stated) | 9.43 |
| CC(C)(C)NC(=O)N1CCCn2nc(C(=O)Nc3ccccc3)cc2C1 | 8.88 |
| O=C1[C@H]2CN(c3ncc(F)cn3)C[C@H]2CN1CC1CC1 | 6.19 |
| COc1ccc(CC(C)Nc2cccc(SC)c2)cc1 (configuration not stated) | 11.6 |
| CCCSc1nc(O)c(CC)c(=O)n1-c1ccccc1 | 2.77 |
| Cc1nn(C)c(C)c1-c1cnc(C2CCCN(S(C)(=O)=O)C2)cn1 (configuration not stated) | -11.3 |
| CCC(C)N(Cc1cccnc1)C(=O)c1ncccc1O (configuration not stated) | 14.9 |
| Cc1cc(=O)n(CC(=O)NC(C)C)c(Nc2ccc(F)c(C)c2)n1 | 7.97 |
| CCOc1ccc2cc(C(=O)N3CCn4c(CC)nnc4C3)[nH]c2c1 | -4.77 |
| CN1CCC(NC(=O)c2cc(F)cc(Cl)c2O)C1=O (configuration not stated) | 3.09 |
| NC(=O)c1ccc(C2CCCN2C(=O)CCn2nnc3ccccc32)s1 (configuration not stated) | 3.92 |
| OC(CN(Cc1ccccc1)Cc1cscn1)c1cccs1 (configuration not stated) | 4.74 |
| Cc1cc(C)n(CC2CN(Cc3nnsc3Cl)CCO2)n1 (configuration not stated) | 1.46 |
| COc1cccc(NC(=O)NCC2CCCN(C3CCOCC3)C2)c1 (configuration not stated) | -2.48 |
